Source: ChEMBL document CHEMBL1126724, “Multiple binding modes for the receptor-bound conformations of cyclic AII agonists” (J Med Chem, 1993)
*1 amine or outer side, *2 acyl side, *3 side chain or, on linkers, in order; H or OH if unused. Where a SMILES comes first, the peptide text is derived from it. Bridges are numbered along the chain shown (N, C = ends). Roman numbers before positions name the chains, in order. [ ]: non-standard residue; d: D form. Pro(4R-SH) = O=C([C@@H]1C[C@@H](S[*:3])CN1[*:1])[*:2]; Pro(4S-SH) = O=C([C@@H]1C[C@H](S[*:3])CN1[*:1])[*:2]; hCys = N[C@@H](CCS)C(=O)O; Sar = CNCC(=O)O

Legend:
[1] = molecular target: T1, Type-1 angiotensin II receptor (Oryctolagus cuniculus, UniProt P34976); experiment: Agonist efficacy assessed from contractile responses on rabbit aorta Angiotensin II receptor, type 1; Not Active; type: functional, tissue-based
T1 sequence (P34976 whole entry): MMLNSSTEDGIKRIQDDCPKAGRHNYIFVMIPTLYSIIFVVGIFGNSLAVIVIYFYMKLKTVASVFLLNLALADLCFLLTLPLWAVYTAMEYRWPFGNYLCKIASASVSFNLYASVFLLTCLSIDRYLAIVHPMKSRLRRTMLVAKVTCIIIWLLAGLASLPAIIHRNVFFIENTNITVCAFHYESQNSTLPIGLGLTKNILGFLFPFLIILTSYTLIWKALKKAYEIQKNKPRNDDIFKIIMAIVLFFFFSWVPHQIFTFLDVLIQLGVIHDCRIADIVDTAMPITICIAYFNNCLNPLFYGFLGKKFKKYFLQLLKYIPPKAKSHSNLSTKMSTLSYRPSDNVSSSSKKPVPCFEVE
Outline: (§1)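 Rabbit thoracic aortic rings held in 20-mL baths of Krebs-bicarbonate at 37 °C, gassed with 5% CO2 in oxygen. Resting tension 4.0 g, 90-min equilibration. Peptides added cumulatively until maximal response. EC50 read graphically from the curves as the concentration giving 50% of maximal contraction.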

[2] = molecular target: T2, Angiotensin II receptor (AT-1) type-1 (Rattus norvegicus, UniProt P29089+P25095); experiment: In vitro binding affinity to the angiotensin II receptor, type 1 in rat liver
T2 sequence (P29089 whole entry): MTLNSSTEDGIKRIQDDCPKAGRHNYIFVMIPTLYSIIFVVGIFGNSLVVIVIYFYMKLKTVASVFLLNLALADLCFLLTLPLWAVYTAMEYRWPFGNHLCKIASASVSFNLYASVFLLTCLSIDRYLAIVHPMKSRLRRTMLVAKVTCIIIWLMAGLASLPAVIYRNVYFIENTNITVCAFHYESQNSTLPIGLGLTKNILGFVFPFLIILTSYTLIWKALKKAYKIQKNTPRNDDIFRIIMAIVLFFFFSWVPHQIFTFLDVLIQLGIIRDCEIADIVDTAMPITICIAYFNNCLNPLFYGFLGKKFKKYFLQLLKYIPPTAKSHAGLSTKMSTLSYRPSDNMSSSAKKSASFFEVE
T2 sequence (P25095 whole entry): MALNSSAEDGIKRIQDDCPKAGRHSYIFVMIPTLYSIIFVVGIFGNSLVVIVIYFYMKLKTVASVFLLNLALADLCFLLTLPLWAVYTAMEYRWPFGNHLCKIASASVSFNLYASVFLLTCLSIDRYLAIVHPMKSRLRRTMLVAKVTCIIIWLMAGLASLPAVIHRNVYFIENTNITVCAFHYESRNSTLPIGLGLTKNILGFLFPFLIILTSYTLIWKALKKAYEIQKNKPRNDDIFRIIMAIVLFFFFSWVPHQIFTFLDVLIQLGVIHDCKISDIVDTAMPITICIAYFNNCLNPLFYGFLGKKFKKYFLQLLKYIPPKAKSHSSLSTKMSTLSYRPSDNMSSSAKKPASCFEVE
Outline: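 Buffer: 50 mM NaH2PO4 pH 7.1 with 100 μM bacitracin, 0.2% BSA, 100 mM NaCl, 10 mM MgCl2, 1 mM EGTA. Incubated 1 h at 25 °C, then filtered, and filters counted. IC50 from weighted nonlinear regression to the mass action equation.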

Oryctolagus cuniculus = species: Oryctolagus cuniculus; experiment: Agonist efficacy assessed from contractile responses on rabbit aorta (AT1); type: functional; outline: as §1

SMILES	EC50 [1]	IC50 [2]	EC50 (Oryctolagus cuniculus)
CNCC(=O)N[C@@H](CCCN=C(N)N)C(=O)N1C[C@@H]2C[C@H]1C(=O)N[C@@H](Cc1ccc(O)cc1)C(=O)N[C@H](C(=O)N[C@@H](Cc1c[nH]cn1)C(=O)N1CCC[C@H]1C(=O)N[C@@H](Cc1ccccc1)C(=O)O)CSS2 (H-[Sar]R[Pro(4S-SH)]YCHPF-OH; disulfide 3-5)	Not Active	4700 nM	–
CNCC(=O)N[C@@H](CCCN=C(N)N)C(=O)N1C[C@@H]2C[C@H]1C(=O)N[C@@H](Cc1ccc(O)cc1)C(=O)N[C@H](C(=O)N[C@@H](Cc1c[nH]cn1)C(=O)N1CCC[C@H]1C(=O)N[C@@H](Cc1ccccc1)C(=O)O)CSS[C@H]1C[C@@H](C(=O)N[C@@H](Cc3ccc(O)cc3)C(=O)N[C@H](C(=O)N[C@@H](Cc3c[nH]cn3)C(=O)N3CCC[C@H]3C(=O)N[C@@H](Cc3ccccc3)C(=O)O)CSS2)N(C(=O)[C@H](CCCN=C(N)N)NC(=O)CNC)C1 (I: H-[Sar]R[Pro(4S-SH)]YCHPF-OH / II: H-[Sar]R[Pro(4S-SH)]YCHPF-OH; disulfide I:3-II:5, I:5-II:3)	–	110 nM	870 nM
CNCC(=O)N[C@@H](CCCN=C(N)N)C(=O)N1C[C@H]2C[C@H]1C(=O)N[C@@H](Cc1ccc(O)cc1)C(=O)N[C@H](C(=O)N[C@@H](Cc1c[nH]cn1)C(=O)N1CCC[C@H]1C(=O)N[C@@H](Cc1ccccc1)C(=O)O)CCSS2 (H-[Sar]R[Pro(4R-SH)]Y[hCys]HPF-OH; disulfide 3-5)	–	29 nM	700 nM
